In ChEMBL document CHEMBL5154772, “Biological Investigation of a Water-Soluble Isoginkgetin-Phosphate Analogue, Targeting the Spliceosome with In Vivo Antitumor Activity” (J Med Chem, 2022) one finds Activity data, which are given here for two molecules.

SMILES strings stand for the structures. The source made the active and inactive calls. No cut-off for these calls is given here.

What all share (assay type): functional, cell-based
The subject of assay [1] is U2OS. Nature of the assay: Antitumor immunity against human U2OS cells assessed as decrease in ATP by measuring reduction in quinacrine green fluorescence intensity at 3 uM pretreated for 24 hrs by live fluorescence microscopic analysis.
Assay [2] relates to U2OS. Nature of the assay: Antitumor immunity against human U2OS cells expressing CALR-GFP fusion protein assessed as accumulation CALR-GFP fusion protein at 3 uM measured upto 24 hrs by live cell microscopic analysis.
Assay [3] concerns U2OS. The assay can be described thus: Antitumor immunity against human U2OS cells expressing HMGBI-GFP fusion protein assessed as accumulation HMGBI-GFP fusion protein at 3 uM measured upto 24 hrs by live cell microscopic analysis.
The subject of a further assay is MCA-205. The assay can be described thus: Induction of B3Z T-cell activation cocultured with mouse MCA-205 cells expressing SL8 epitope assessed as increase in intron-derived SL8 antigen presentation at 2 to 10 uM measured after 18 hrs. To be noted: dose 2-10 µM. In short, it runs like this: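 MCA205 cells transfected with YFP-Globin-SL8-intron plasmid (pCDNA3 empty-vector control). 24 h later, treated 18 h. Washed, then 5x10^4 cells co-cultured with 1x10^5 SL8/H-2Kb-specific B3Z CD8+ T-cell hybridoma for 18 h at 37 °C. Cells lysed, β-galactosidase read with 40 µM MUG substrate over 3 h at room temperature. Normalised to unspecific B3Z activation. At least three biological replicates, Student's t-test.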

On to `O=C1c2c(O)ccc(O)c2C(=O)c2c(NCCNCCO)ccc(NCCNCCO)c21`, for which the result with U2OS [1], in the assay with U2OS [2] and in the assay with U2OS [3] was Active.
Regarding `COc1cc(-c2ccc(=O)[nH]n2)ccc1OC(F)F`, the outcome in the assay on MCA-205 was Active.
